Measured values published in ChEMBL document CHEMBL1133651, “Thiazoloindans and thiazolobenzopyrans: a novel class of orally active central dopamine (partial) agonists” (J Med Chem, 2000).
Active and inactive are the calls of the source. No cut-off for these calls is given here.

Columns and labels:
[1] = biological target: D(2) dopamine receptor (Rattus norvegicus) (UniProt P61169); assay: Inhibition of quinpirole (30 nM)-stimulated [3H]thymidine uptake in CHO-L6 cells transfected with the rat Dopamine receptor D2L; NA is not active; assay type: functional, cell-based
Sequence of D(2) dopamine receptor (Rattus norvegicus) (P61169 whole entry): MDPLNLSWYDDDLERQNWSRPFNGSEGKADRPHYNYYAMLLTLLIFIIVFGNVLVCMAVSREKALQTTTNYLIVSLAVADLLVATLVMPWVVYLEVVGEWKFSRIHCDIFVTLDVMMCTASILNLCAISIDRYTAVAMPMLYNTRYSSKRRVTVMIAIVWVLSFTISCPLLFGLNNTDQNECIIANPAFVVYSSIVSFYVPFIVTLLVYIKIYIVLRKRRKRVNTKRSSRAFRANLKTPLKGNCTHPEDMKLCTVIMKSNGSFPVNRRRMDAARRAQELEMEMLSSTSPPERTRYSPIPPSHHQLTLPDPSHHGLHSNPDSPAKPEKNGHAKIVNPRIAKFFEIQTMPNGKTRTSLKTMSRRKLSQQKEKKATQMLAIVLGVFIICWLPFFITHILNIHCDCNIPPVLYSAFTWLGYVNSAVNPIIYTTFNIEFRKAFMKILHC

[2] = biological target: D(2) dopamine receptor (Rattus norvegicus) (UniProt P61169); assay: compound was tested for intrinsic activity for thymidine uptake in CHO-L6 cells transfected with rat Dopamine receptor D2L; assay type: functional, cell-based
How it was run: (§1)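 Mitogenesis assay for agonism: [³H]thymidine uptake measured in CHO-L6 cells transfected with rat D2L receptor. Intrinsic activity expressed relative to quinpirole, taken as full agonist (IA 100%). Means of three determinations.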

D(3) dopamine receptor [3] = biological target: T1, D(3) dopamine receptor (Rattus norvegicus, UniProt P19020); assay: Effective concentration was determined as thymidine uptake in CHO-L6 cells transfected with the rat Dopamine receptor D3 by mitogenesis assay (intrinsic activity)
T1 sequence (P19020 whole entry): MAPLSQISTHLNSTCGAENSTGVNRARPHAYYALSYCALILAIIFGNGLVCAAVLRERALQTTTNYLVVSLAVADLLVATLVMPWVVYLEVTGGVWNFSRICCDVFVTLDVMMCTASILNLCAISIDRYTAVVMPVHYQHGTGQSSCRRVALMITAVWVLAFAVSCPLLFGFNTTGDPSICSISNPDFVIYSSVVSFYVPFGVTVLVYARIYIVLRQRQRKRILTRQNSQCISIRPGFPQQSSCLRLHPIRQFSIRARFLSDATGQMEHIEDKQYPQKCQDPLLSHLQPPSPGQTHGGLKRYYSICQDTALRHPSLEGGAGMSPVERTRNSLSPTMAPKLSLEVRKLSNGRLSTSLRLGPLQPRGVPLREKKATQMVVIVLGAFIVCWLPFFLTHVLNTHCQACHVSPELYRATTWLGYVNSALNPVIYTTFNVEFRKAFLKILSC

D(2) dopamine receptor [4] = biological target: T2, D(2) dopamine receptor (Rattus norvegicus, UniProt P61169); assay: Effective concentration was determined as thymidine uptake in CHO-L6 cells transfected with the rat Dopamine receptor D2L by mitogenesis assay (intrinsic activity); assay type: functional, cell-based; how it was run: as §1
T2 sequence (P61169 whole entry): as the sequence (P61169 whole entry) above

D(4) dopamine receptor = biological target: T3, D(4) dopamine receptor (Homo sapiens, UniProt P21917); assay: in vitro binding affinity was determined on human Dopamine receptor D4 expressed in chinese hamster ovary(CHO) K-1 cells using [3H]spiperone as radioligand.; assay type: cell-based, CHO-K1
T3 sequence (P21917 whole entry): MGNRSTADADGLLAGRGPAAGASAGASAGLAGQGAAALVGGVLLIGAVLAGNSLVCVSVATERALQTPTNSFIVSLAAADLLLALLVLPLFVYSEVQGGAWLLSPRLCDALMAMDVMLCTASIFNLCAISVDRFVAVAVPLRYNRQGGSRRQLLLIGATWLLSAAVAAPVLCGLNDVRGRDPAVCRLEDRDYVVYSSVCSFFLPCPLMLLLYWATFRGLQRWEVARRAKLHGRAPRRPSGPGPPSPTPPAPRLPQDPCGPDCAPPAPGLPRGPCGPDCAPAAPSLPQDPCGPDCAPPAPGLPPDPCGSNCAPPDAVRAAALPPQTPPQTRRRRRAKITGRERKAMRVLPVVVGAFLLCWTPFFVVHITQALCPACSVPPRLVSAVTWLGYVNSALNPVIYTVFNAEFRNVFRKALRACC
How it was run: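 Displacement of [³H]spiperone from human D4.2 receptors expressed in CHO K-1 cells; Ki values are means of three separate experiments, which varied by no more than 25%.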

[5] = biological target: D(3) dopamine receptor (Rattus norvegicus) (UniProt P19020); settings: CHO-L6
Sequence of D(3) dopamine receptor (Rattus norvegicus) (P19020 whole entry): as the sequence (P19020 whole entry) above

D(2) dopamine receptor [6] = biological target: T4, D(2) dopamine receptor (Homo sapiens, UniProt P14416); assay: in vitro binding affinity was determined on human Dopamine receptor D2L expressed in chinese hamster ovary(CHO) K-1 cells using [3H]NPA as radioligand.; assay type: cell-based, CHO-K1
T4 sequence (P14416 whole entry): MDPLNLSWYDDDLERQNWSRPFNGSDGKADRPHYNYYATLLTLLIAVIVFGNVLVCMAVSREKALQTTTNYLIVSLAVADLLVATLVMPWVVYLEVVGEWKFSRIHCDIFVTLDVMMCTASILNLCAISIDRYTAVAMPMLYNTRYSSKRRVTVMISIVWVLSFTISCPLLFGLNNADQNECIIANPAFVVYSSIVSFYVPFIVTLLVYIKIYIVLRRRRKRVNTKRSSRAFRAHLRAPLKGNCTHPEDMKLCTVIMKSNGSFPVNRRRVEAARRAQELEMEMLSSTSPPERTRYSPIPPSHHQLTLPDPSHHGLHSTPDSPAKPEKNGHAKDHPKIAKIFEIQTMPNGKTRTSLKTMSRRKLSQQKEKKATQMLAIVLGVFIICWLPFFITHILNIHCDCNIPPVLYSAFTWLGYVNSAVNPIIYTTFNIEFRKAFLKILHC
How it was run: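 Displacement of agonist radioligand [³H]NPA from human D2L receptors expressed in CHO K-1 cells. Ki is the mean of three separate experiments, with results varying by no more than 25%.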

[7] = Inhibitory concentration of lipid peroxidation (LPO).; assay type: functional
D(3) dopamine receptor [8] = biological target: D(3) dopamine receptor (Homo sapiens, UniProt P35462); assay: in vitro binding affinity was determined on human Dopamine receptor D3 expressed in chinese hamster ovary(CHO) K-1 cells using [3H]spiperone as radioligand.; assay type: cell-based, CHO-K1
Sequence of D(3) dopamine receptor (Homo sapiens, UniProt P35462) (P35462 whole entry): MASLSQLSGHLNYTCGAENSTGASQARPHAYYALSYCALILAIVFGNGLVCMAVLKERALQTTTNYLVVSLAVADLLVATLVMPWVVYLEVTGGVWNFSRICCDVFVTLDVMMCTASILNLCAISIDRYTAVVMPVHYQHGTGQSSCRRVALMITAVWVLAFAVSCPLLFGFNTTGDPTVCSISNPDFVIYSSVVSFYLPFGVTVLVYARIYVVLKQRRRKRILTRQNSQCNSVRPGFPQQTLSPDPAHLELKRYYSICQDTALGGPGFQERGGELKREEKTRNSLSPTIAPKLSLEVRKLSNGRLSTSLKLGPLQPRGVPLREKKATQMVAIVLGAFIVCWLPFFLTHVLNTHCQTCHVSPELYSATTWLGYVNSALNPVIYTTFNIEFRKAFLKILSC

D(2) dopamine receptor [9] = biological target: T2, D(2) dopamine receptor; assay: Effective concentration was determined as thymidine uptake in CHO-L6 cells transfected with the rat Dopamine receptor D2L by mitogenesis assay; assay type: functional, cell-based
How it was run: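 Agonism read as [³H]thymidine uptake (mitogenesis) in CHO-L6 cells transfected with rat DA D2L receptor; intrinsic activity expressed relative to quinpirole (full agonist, IA 100%); test concentrations 0.1 nM to 1 µM; means of three determinations ± SEM.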

D(2) dopamine receptor [10] = biological target: T4, D(2) dopamine receptor; assay: in vitro binding affinity was determined on human Dopamine receptor D2L expressed in chinese hamster ovary(CHO) K-1 cells using [3H]spiperone as radioligand.; assay type: cell-based, CHO-K1
How it was run: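 Antagonist binding: displacement of [³H]spiperone from human DA D2L, D3 or D4.2 receptors expressed in CHO K-1 cells; Ki as mean of three separate experiments, varying by no more than 25%; high- and low-affinity Ki reported separately where applicable.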

[11] = biological target: D(2) dopamine receptor (Rattus norvegicus) (UniProt P61169); assay: Inhibition of quinpirole (30 nM)-stimulated [3H]thymidine uptake in CHO-L6 cells transfected with the rat Dopamine receptor D2L; compound is active showing test concentration ranging from 0.1 nM - 1 uM; assay type: functional, cell-based
D(3) dopamine receptor [12] = biological target: T1, D(3) dopamine receptor; assay: Effective concentration was determined as thymidine uptake in CHO-L6 cells transfected with the rat Dopamine receptor D3 by mitogenesis assay; assay type: functional, cell-based
D(2) dopamine receptor [13] = biological target: T4, D(2) dopamine receptor; assay: in vitro binding affinity was determined on human Dopamine receptor D2L expressed in chinese hamster ovary(CHO) K-1 cells using [3H]-0437 as radioligand.; assay type: cell-based, CHO-K1
How it was run: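 Human DA D2L receptor expressed in CHO K-1 cells; agonist radioligand displacement ([³H]N-0437 or [³H]NPA); Ki as mean of three separate experiments, varying by no more than 25%.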

[14] = biological target: D(3) dopamine receptor (Rattus norvegicus) (UniProt P19020); settings: CHO-L6; remark: listed apart in the source
[15] = Log d of compound was determined; assay type: physicochemical; settings: octanol/water
[16] = biological target: D(2) dopamine receptor (Rattus norvegicus) (UniProt P61169); assay: Inhibition of quinpirole (30 nM)-stimulated [3H]thymidine uptake in CHO-L6 cells transfected with the rat Dopamine receptor D2L;compound is active showing test concentration ranging from 0.1 nM - 1 uM; assay type: functional, cell-based

| SMILES | NA [1] | Intrinsic activity [2] [%] | EC50 (D(3) dopamine receptor [3]) [nM] | EC50 (D(2) dopamine receptor [4]) [nM] | IC50 (D(4) dopamine receptor) [nM] | Inhibitory activity [5] | Ki (D(2) dopamine receptor [6]) [nM] | IC50 [7] [nM] | Ki (D(3) dopamine receptor [8]) [nM] | EC50 (D(2) dopamine receptor [9]) [nM] | Ki (D(2) dopamine receptor [10]) [nM] | Inhibitory activity [11] | EC50 (D(3) dopamine receptor [12]) [nM] | Ki (D(2) dopamine receptor [13]) [nM] | Inhibitory activity [14] | logD [15] | Ki (D(4) dopamine receptor) [nM] | Inhibitory activity [16] |
| --- | --- | --- | --- | --- | --- | --- | --- | --- | --- | --- | --- | --- | --- | --- | --- | --- | --- | --- |
| CCCN(CCC)C1Cc2ccc3nc(N)sc3c2C1 (centres undefined) | inactive | 71 | > 1000 | 18.7 | > 10000 | Active | 500 | 30000 | 11 | – | – | – | – | – | – | – | – | – |
| CCCN(CCC)C1COc2ccc3nc(N)sc3c2C1 (centres undefined) | – | 7 | – | – | – | – | – | 50000 | 510 | 148 | 5920 | Active | > 1000 | 47 | Active | – | – | – |
| CCCN(CCC)C1Cc2cc3nc(N)sc3cc2C1 (centres undefined) | – | 28 | > 1000 | 5.7 | – | – | 27 | 60000 | 1.4 | – | – | – | – | – | Active | 1.66 | 272 | Active |
| CCCNC1Cc2cc3nc(N)sc3cc2C1 (centres undefined) | – | – | – | – | – | – | 1350 | > 100000 | > 10000 | – | – | – | – | – | – | 0.19 | > 3330 | – |
| CCCN(CCC)C1COc2c(ccc3sc(N)nc23)C1 (centres undefined) | – | – | – | – | – | – | – | 5000 | 1400 | – | 3510 | – | – | 536 | – | – | – | – |
| CCCN[C@H]1CCc2nc(N)sc2C1 [PRAMIPEXOLE] | – | 90 | – | – | – | – | – | – | – | – | – | – | 0.21 | – | – | – | – | – |
